In data set [1] the test system is HEK293. Nature of the data set: Cytotoxicity against human HEK293 cells at 34 uM. In kind it is cell-based. The note with it: hek293, 34 µM.
Another data set deals with T1, Aromatase (Homo sapiens, UniProt P11511).
T1 sequence (P11511 whole entry): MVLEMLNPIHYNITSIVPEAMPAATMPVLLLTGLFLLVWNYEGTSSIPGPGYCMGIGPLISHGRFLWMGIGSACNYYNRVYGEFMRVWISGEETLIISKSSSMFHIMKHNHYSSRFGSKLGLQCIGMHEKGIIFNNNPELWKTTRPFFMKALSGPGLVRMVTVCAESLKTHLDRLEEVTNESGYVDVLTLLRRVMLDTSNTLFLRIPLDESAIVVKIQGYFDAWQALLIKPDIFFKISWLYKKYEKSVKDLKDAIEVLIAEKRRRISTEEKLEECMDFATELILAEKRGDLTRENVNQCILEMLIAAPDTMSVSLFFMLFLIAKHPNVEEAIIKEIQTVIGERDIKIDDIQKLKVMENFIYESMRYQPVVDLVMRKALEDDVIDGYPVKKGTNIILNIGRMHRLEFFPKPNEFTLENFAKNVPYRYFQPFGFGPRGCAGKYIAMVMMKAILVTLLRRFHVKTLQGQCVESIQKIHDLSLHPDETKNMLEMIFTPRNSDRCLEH
Particulars: read-out: INH.

Data set [2] relates to HEK293. Nature of the data set: Inhibition of TNF-alpha-induced NF-kappaB activity expressed in HEK293 cells at 34 uM after 48 hrs by luciferase reporter gene assay relative to control. In kind it is cell-based. In short, it runs like this:
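Stably transfected 293 cells carrying an NFκB response element–luciferase reporter, exposed to TNFα plus compound for 48 h, then assayed for luciferase. Activity expressed as % of TNFα-treated control. IC₅₀ from five serial dilutions, mean of two experiments.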

Data set [3] has as its target T2, Nitric oxide synthase, inducible (Mus musculus) (UniProt P29477).
T2 sequence (whole entry): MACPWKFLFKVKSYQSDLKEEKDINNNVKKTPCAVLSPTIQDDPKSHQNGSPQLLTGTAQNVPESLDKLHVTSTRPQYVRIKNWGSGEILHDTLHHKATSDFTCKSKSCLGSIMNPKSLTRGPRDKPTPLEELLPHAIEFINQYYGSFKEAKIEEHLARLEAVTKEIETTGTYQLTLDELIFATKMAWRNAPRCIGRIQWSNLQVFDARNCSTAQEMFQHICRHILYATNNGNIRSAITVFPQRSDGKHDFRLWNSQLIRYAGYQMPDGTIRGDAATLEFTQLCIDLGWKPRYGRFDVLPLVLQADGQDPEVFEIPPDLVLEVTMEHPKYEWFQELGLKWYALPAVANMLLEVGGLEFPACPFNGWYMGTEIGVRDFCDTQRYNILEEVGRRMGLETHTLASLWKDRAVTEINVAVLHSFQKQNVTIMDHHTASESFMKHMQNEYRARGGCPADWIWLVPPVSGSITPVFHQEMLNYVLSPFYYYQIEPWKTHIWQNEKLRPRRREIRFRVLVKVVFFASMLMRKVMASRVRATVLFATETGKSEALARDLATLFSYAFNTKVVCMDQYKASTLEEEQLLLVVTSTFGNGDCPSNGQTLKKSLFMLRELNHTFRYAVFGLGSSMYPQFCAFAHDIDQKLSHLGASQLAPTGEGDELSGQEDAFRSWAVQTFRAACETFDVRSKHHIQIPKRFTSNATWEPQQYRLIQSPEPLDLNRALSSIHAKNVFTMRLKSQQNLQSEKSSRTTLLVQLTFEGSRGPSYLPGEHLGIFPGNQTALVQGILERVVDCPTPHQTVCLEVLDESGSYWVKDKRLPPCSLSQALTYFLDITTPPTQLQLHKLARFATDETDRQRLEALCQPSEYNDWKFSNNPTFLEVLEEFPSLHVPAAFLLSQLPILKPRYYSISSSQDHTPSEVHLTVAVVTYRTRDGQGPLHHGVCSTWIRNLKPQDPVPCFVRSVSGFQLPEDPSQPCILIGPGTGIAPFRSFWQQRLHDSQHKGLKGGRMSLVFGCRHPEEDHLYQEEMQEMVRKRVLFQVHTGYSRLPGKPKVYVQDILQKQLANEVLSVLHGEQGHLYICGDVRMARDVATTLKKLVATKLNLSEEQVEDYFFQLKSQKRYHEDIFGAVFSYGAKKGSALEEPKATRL
Nature of the data set: Inhibition of iNOS-mediated nitric oxide production in mouse RAW 264.7 cells at 34 uM pretreated 30 mins measured after 20 hrs by Griess reaction method relative to control. In kind it is cell-based. Put shortly:
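RAW 264.7 macrophages seeded at 1 × 10⁵ cells/well for 24 h. Compounds in phenol red-free DMEM added 30 min before LPS (1 μg/mL), then 20 h further incubation. Nitrite in medium measured by Griess reagent at 540 nm against a sodium nitrite standard curve; inhibition at 34 μM.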
For orientation: The Griess reaction detects nitrite, a stable product of nitric oxide.

Data set [4] in a line: Antioxidant activity assessed as nitric oxide scavenging activity at 60 uM. In kind it is functional. Put shortly:
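Compounds diluted tenfold in PBS and incubated with sodium nitroprusside (final compound 60 μM, SNP 5 mM) for 3 h at room temperature. Nitrite measured by Griess reagent, absorbance 540 nm. % inhibition given as average of triplicates ± standard deviation.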

For data set [5], the target named is T2, Nitric oxide synthase, inducible (Mus musculus). As to the kind of experiment: Inhibition of iNOS-mediated nitric oxide production in LPS-stimulated mouse RAW 264.7 cells at 34 uM pretreated 30 mins before LPS challenge measured after 20 hrs by Griess reaction method relative to control. Format: cell-based.
The subject of data set [6] is RAW264.7. Nature of the data set: Inhibition of LPS-induced COX2 expression in mouse RAW264.7 cells at 34 uM treated 15 mins before LPS challenge measured after 18 hrs by immunoblotting. Format: functional, cell-based. Put shortly:
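RAW 264.7 cells pretreated with samples 15 min, then LPS 1 μg/mL for 18 h. Lysates (30 μg protein) run on 8% SDS-PAGE, transferred to PVDF, probed with primary and HRP secondary antibodies, ECL detection. β-actin internal control; band density quantified relative to the LPS-only control; duplicate experiment.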
For orientation: A western blot detects proteins with antibodies after separation by electrophoresis.

Data set [7] is described as follows: Antioxidant activity assessed as DPPH scavenging activity at 340 uM after 30 mins. Format: functional.
Data set [8] addresses NAD(P)H dehydrogenase [quinone] 1 (Mus musculus) (UniProt Q64669). As to the kind of experiment: Induction of quinone reductase 1 in mouse Hepa 1c1c7 cells assessed as drug level required to double enzyme activity by MTT assay. (In general: Tetrazolium dyes change colour on reduction, which living cells bring about.)
Data set [9] deals with RAW264.7. As to the kind of experiment: Inhibition of LPS-induced COX2 expression in mouse RAW264.7 cells at 34 uM treated 15 mins before LPS challenge measured after 18 hrs by Western blotting relative to control. Format: functional. Put shortly:
(§1)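 RAW 264.7 cells pretreated 15 min with compound (34 μM), then LPS 1 μg/mL for 18 h. Lysates (30 μg protein) run on 8% SDS-PAGE and transferred to PVDF. Blocked in 5% milk/TBST, probed for iNOS and COX-2 with HRP secondary, ECL detection, β-actin internal control. Band density relative to LPS-treated control; duplicate experiments.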

Data set [10] deals with T3, Prostaglandin G/H synthase 1 (Ovis aries) (UniProt P05979).
T3 sequence (whole entry): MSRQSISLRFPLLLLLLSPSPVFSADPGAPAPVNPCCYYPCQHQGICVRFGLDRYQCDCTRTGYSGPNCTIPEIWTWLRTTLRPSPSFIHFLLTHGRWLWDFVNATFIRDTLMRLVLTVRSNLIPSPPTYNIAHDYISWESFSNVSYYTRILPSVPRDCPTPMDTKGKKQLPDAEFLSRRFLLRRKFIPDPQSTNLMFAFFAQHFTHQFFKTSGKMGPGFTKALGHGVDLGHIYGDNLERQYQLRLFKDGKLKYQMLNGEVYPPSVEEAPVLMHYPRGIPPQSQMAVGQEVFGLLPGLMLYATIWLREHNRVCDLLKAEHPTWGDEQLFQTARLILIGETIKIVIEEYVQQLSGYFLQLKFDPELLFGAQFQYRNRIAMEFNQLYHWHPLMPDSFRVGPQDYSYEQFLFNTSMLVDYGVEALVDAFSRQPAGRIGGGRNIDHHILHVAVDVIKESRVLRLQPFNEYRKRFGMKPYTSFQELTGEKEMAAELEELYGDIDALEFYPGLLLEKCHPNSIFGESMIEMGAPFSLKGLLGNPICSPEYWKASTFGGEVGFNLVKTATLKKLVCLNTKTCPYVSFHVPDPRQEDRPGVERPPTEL
Nature of the data set: Inhibition of sheep seminal vesicles COX1 assessed as PGE2 production at 34 uM after 10 mins by ELISA relative to control. In short, it runs like this: (§2)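 Sheep seminal vesicle COX-1; reaction started with arachidonic acid, 10 min at room temperature, stopped with 27.8 μM indomethacin. PGE₂ quantified by competitive ELISA (PGE₂-acetylcholinesterase tracer, Ellman's reagent, 412 nm) against a PGE₂ standard curve. Result as % of solvent control; IC₅₀ from dose-response curves.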

Data set [11] concerns RAW264.7. Nature of the data set: Inhibition of LPS-induced iNOS expression in mouse RAW264.7 cells at 34 uM treated 15 mins before LPS challenge measured after 18 hrs by Western blotting. Format: functional, cell-based. In short, it runs like this:
as §1

A further data set relates to MCF7. Nature of the data set: Cellular uptake in human MCF7 cells assessed per millions cells at 50 uM after 24 hrs by LC/MS/MS analysis. Particulars: mcf7, 24 h. Format: ADME, cell-based.
For data set [12], the target named is T4, Nitric oxide synthase, inducible (Mus musculus, UniProt P29477).
T4 sequence (P29477 whole entry): T2 sequence (whole entry)

For data set [13], the target named is T5, Prostaglandin G/H synthase 1 (Ovis aries, UniProt P05979).
T5 sequence (P05979 whole entry): T3 sequence (whole entry)
As to the kind of experiment: Inhibition of sheep seminal vesicles COX1 assessed as PGE2 production after 10 mins by ELISA. Put shortly:
as §2

Another data set has as its system HL-60. As to the kind of experiment: Cell cycle arrest in human HL60 cells assessed as accumulation at sub-G1 phase at 34 uM after 24 hrs by flow cytometry. In kind it is functional. Put shortly:
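HL-60 cells (2 × 10⁵/well) exposed to samples for 24 h, then stained with NIM-DAPI nuclear isolation medium. Read by flow cytometry under UV excitation; percentage of cells in subG₁ taken from the DNA histogram.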

The test system of the next data set is KB. Nature of the data set: Cytotoxicity against human KB cells assessed as cell survival at 20 ug/ml after 72 hrs by sulforhodamine B method. Particulars: read-out: Activity. In kind it is functional. In short, it runs like this:
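Sulforhodamine B assay. KB or MCF7 cells plated with samples and held 72 h at 37 °C, 5% CO₂. Fixed 1 h in 10% trichloroacetic acid, stained with 0.4% SRB in 1% acetic acid, dye taken up in 10 mM Tris.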

The values below come from ChEMBL document CHEMBL1177719 (J Med Chem, 2010).

Active and inactive are the calls of the source. The calls are words filed in the database; no cut-off is given here.

Sequence of NAD(P)H dehydrogenase [quinone] 1 (Mus musculus) (Q64669 whole entry): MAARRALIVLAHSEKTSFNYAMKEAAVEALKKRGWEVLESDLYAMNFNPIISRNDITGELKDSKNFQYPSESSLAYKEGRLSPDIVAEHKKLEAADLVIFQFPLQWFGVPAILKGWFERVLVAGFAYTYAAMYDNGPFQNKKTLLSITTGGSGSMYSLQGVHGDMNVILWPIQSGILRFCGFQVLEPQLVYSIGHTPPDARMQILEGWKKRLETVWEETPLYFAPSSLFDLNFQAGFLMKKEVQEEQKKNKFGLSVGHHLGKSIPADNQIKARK

Turning to `O=S(=O)([O-])Oc1ccc(/C=C/c2cc(O)cc(OS(=O)(=O)[O-])c2)cc1.[K+].[K+]`, the values for the Activity entry (in the data set on HEK293 [1]; in data set [4]) were “Non-toxic” and 0%, respectively. Also, the inhibition at 34 µM on Aromatase amounted to 22.5%. The inhibition in the data set on HEK293 [2] was 53.4%; in [5], 41.7%; in [7] it was 6.8%; in data set [10], 23.3%. The result in data set [3] was inactive. Further, the inhibition result in the data set on RAW264.7 [6] is “inactive”. Further, in [8], the CD is above 10.1 µM. Besides, the “fold change (FC)” value in the data set with RAW264.7 [9] was 0.6.
On to `Oc1ccc(/C=C/c2cc(O)cc(O)c2)cc1` [RESVERATROL], for which the Activity result was “Non-toxic” in the data set on HEK293 [1] and 24.9% in the data set with HL-60. Further, the inhibition in the data set with HEK293 [2] was found to be 75.7%; in data set [10] it was 75.2%. In addition, the inhibition result in the data set with RAW264.7 [11] is “Active”. In addition, the inhibition entry in the data set with RAW264.7 [6] is “inactive”. The Drug uptake in the data set with MCF7 was determined as 54.7 pmol. In addition, the IC50 in data set [12] was 15 µM; in [13], 6.65 µM. Besides, the viability at 20 µg/mL in the data set with KB stood at 47.8%.

In general, IC50 refers to the point on the concentration scale where inhibition reaches its midpoint.
